Results published in ChEMBL document CHEMBL5335820, “Novel quinolinepiperazinyl-aryltetrazoles targeting the blood stage of Plasmodium falciparum” (RSC Med Chem, 2024).

What was measured:
[1] = Selectivity index, ratio of CC50 for human Huh-7 cells to IC50 for antiplasmodial activity against chloroquine resistant Plasmodium falciparum INDO infected in human erythrocytes; assay type: toxicity, cell-based; conditions: read-out: Ratio CC50/IC50
Method in brief: (§1)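 Selectivity index = CC50 / PfINDO IC50. CC50 came from MTT assays: 10^4 HEK293 or HUH7 cells per well, seeded overnight and exposed to 0–100 μM for 24 h, then MTT for 4 h at 37 °C with formazan dissolved in DMSO and read at A570. Controls were 0.8% DMSO (full growth) and 10% DMSO (zero growth).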

Plasmodium falciparum [2] = experiment: Antiplasmodial activity against chloroquine resistant Plasmodium falciparum INDO infected in human erythrocytes assessed as inhibition of parasite growth at 100 uM incubated for 72 hrs by SYBR green I staining based fluorescence plate reader analysis relative to control; assay type: functional; conditions: Erythrocyte
Method in brief: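 Single-concentration screen at 100 μM against PfINDO, triplicate wells, 72 h. Final DMSO was 0.4%. Growth was read by SYBR Green I lysis (excitation 485, emission 530 nm) and expressed relative to untreated culture, taken as 100% growth.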

[3] = Resistance index, ratio of IC50 of chloroquine resistant Plasmodium falciparum INDO to chloroquine sensitive Plasmodium falciparum 3D7; assay type: functional
Method in brief: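 Resistance index = IC50 against PfINDO / IC50 against Pf3D7. Both IC50s came from 72 h SYBR Green I assays.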

[4] = Cytotoxicity against human HEK293 cells assessed as reduction in cell viability incubated for 24 hrs by MTT assay; assay type: toxicity, cell-based
[5] = Cytotoxicity against human Huh-7 cells assessed as reduction in cell viability incubated for 24 hrs by MTT assay; assay type: toxicity, cell-based
[6] = Selectivity index, ratio of CC50 for human HEK293 cells to IC50 of chloroquine resistant Plasmodium falciparum INDO infected in human erythrocytes; assay type: toxicity, cell-based; conditions: read-out: Ratio CC50/IC50; method in brief: as §1
Plasmodium falciparum [7] = experiment: Antiplasmodial activity against chloroquine resistant Plasmodium falciparum INDO infected in human erythrocytes assessed as inhibition of parasite growth incubated for 72 hrs by SYBR green I staining based fluorescence plate reader analysis; assay type: functional, organism-based; conditions: Erythrocyte
Method in brief: (§2)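 Pf3D7 or PfINDO was cultured in O+ human erythrocytes at 37 °C under 5% O2/5% CO2/90% N2 and ring-synchronised with 5% sorbitol. Cultures were exposed to 0–100 μM in triplicate for 72 h, with final DMSO 0.4%. After SYBR Green I lysis buffer (1 h, dark, 37 °C), fluorescence was read at 485/530 nm. Chloroquine-well counts were subtracted as background, and IC50 was obtained by non-linear regression.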

Plasmodium falciparum [8] = experiment: Antiplasmodial activity against chloroquine sensitive Plasmodium falciparum 3D7 infected in human erythrocytes assessed as inhibition of parasite growth incubated for 72 hrs by SYBR green I staining based fluorescence plate reader analysis; assay type: functional, organism-based; conditions: 3D7, Erythrocyte; method in brief: as §2
Plasmodium falciparum [9] = experiment: Antiplasmodial activity against chloroquine sensitive Plasmodium falciparum 3D7 infected in human erythrocytes assessed as inhibition of parasite growth at 100 uM incubated for 72 hrs by SYBR green I staining based fluorescence plate reader analysis relative to control; assay type: functional; conditions: 3D7, Erythrocyte
Method in brief: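 Pf3D7 grown in O+ human erythrocytes at 4% haematocrit, Albumax (0.05%)-RPMI, 37 °C, 5% O2/5% CO2/90% N2, sorbitol-synchronised at ring stage. Single-point screen at 100 μM, final DMSO 0.4%, triplicate wells, 72 h. Read-out by SYBR Green I lysis buffer (Tris pH 7.5, EDTA, saponin, Triton X-100), 1 h dark at 37 °C, ex 485/em 530 nm. Growth expressed relative to untreated culture.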

Plasmodium berghei = experiment: Antimalarial activity against Plasmodium berghei ANKA infected in mouse model of malaria assessed as reduction in parasite infection by measuring median survival at 100 mg/kg, po; assay type: functional
Plasmodium falciparum [10] = experiment: Antimalarial activity against chloroquine resistant trophozoites-stage Plasmodium falciparum INDO infected in human erythrocytes assessed as inhibition of parasite growth incubated for 12 hrs; assay type: functional, organism-based; conditions: Erythrocyte
Method in brief: (§3)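 PfINDO cultures were staged at 0–6 h (rings), 18–22 h (trophozoites), 30–34 h (early schizonts) and 40–44 h (late schizonts) post-invasion. Each was exposed to varying concentrations for 12 h, washed free of compound by centrifugation, and grown 48 h in drug-free medium. IC50 came from growth curves, with untreated culture as 100% and chloroquine-treated culture as 0% growth.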

Plasmodium falciparum [11] = experiment: Antimalarial activity against chloroquine resistant late schizont Plasmodium falciparum INDO infected in human erythrocytes assessed as inhibition of parasite growth incubated for 12 hrs; assay type: functional, organism-based; conditions: Erythrocyte; method in brief: as §3
Plasmodium falciparum [12] = experiment: Antimalarial activity against chloroquine resistant early schizont Plasmodium falciparum INDO infected in human erythrocytes assessed as inhibition of parasite growth incubated for 12 hrs; assay type: functional, organism-based; conditions: Erythrocyte; method in brief: as §3
Plasmodium falciparum [13] = experiment: Antiplasmodial activity against chloroquine resistant ring-stage Plasmodium falciparum INDO infected in human erythrocytes assessed as inhibition of parasite growth incubated for 12 hrs; assay type: functional, organism-based; conditions: Erythrocyte; method in brief: as §3

SMILES	selectivity ratio [1]	inhibition at 100 µM (Plasmodium falciparum [2])	Ratio IC50 [3]	CC50 at 24 h [4]	CC50 at 24 h [5]	selectivity ratio [6]	IC50 (Plasmodium falciparum [7])	IC50 (Plasmodium falciparum [8])	inhibition at 100 µM (Plasmodium falciparum [9])	Survival (Plasmodium berghei)	IC50 (Plasmodium falciparum [10])	IC50 (Plasmodium falciparum [11])	IC50 (Plasmodium falciparum [12])	IC50 (Plasmodium falciparum [13])
COc1ccc(-c2nnn(CCCN3CCN(c4ccnc5cc(Cl)ccc45)CC3)n2)cc1OC	21.7	> 50%	1.23	> 400 µM	129 µM	67	5.97 µM	4.84 µM	> 50%					
CCN(CC)CCCC(C)Nc1ccnc2cc(Cl)ccc12 (configuration not stated) [CHLOROQUINE]										28 days				
O=C(Cn1nnc(-c2cccc(Cl)c2)n1)N1CCN(c2ccnc3cc(Cl)ccc23)CC1	> 67.7	> 50%	0.47	> 400 µM	> 400 µM	67.7	5.91 µM	12.6 µM	> 50%		5.39 µM	24.8 µM	15.9 µM	19.6 µM
Clc1cccc(-c2nnn(CCCN3CCN(c4ccnc5cc(Cl)ccc45)CC3)n2)c1	> 20.1	> 50%	1.87	> 400 µM	> 400 µM	20.1	19.9 µM	10.7 µM	> 50%					
O=[N+]([O-])c1cccc(-c2nnn(CCCN3CCN(c4ccnc5cc(Cl)ccc45)CC3)n2)c1	4.45	> 50%	1.76	> 400 µM	72 µM	24.7	16.2 µM	9.17 µM	> 50%					
CC(C)c1ccc(-c2nnn(CC(=O)N3CCN(c4ccnc5cc(Cl)ccc45)CC3)n2)cc1	> 60.1	> 50%	0.42	> 400 µM	> 400 µM	60.1	6.66 µM	15.9 µM	> 50%		24.9 µM	26.7 µM	21.5 µM	18.5 µM
O=C(Cn1nnc(-c2cccc(Br)c2)n1)N1CCN(c2ccnc3cc(Cl)ccc23)CC1	> 44.5	> 50%	0.86	> 400 µM	> 400 µM	44.5	8.99 µM	10.5 µM	> 50%					
Fc1ccc(-c2nnn(CCCN3CCN(c4ccnc5cc(Cl)ccc45)CC3)n2)cc1	> 99	> 50%	1.96	> 400 µM	> 400 µM	99	4.04 µM	2.07 µM	> 50%		2.8 µM	1.85 µM	1.68 µM	1.72 µM
O=C(Cn1nnc(-c2ccc([N+](=O)[O-])cc2)n1)N1CCN(c2ccnc3cc(Cl)ccc23)CC1	> 179	> 50%	1.36	> 400 µM	> 400 µM	179	2.24 µM	1.65 µM	> 50%		4.72 µM	6.29 µM	5.46 µM	10.3 µM
COc1cccc(-c2nnn(CCCN3CCN(c4ccnc5cc(Cl)ccc45)CC3)n2)c1	> 52.2	> 50%	0.77	342 µM	> 400 µM	44.6	7.66 µM	9.9 µM	> 50%					
O=C(Cn1nnc(-c2ccc(F)cc2)n1)N1CCN(c2ccnc3cc(Cl)ccc23)CC1	1.95	> 50%	0.8	> 400 µM	24.2 µM	32.2	12.4 µM	15.6 µM	> 50%					
CC(C)c1ccc(-c2nnn(CCCN3CCN(c4ccnc5cc(Cl)ccc45)CC3)n2)cc1	> 47.8	> 50%	2.69	> 400 µM	> 400 µM	47.8	8.37 µM	3.12 µM	> 50%					
Clc1ccc2c(N3CCN(CCCn4nnc(-c5cccc(Br)c5)n4)CC3)ccnc2c1	> 56.8	> 50%	1.83	> 400 µM	> 400 µM	56.8	7.05 µM	3.84 µM	> 50%		7.31 µM	4.62 µM	8.24 µM	8.67 µM
Clc1ccc(-c2nnn(CCCN3CCN(c4ccnc5cc(Cl)ccc45)CC3)n2)cc1	> 139	> 50%	2.58	> 400 µM	> 400 µM	139	2.87 µM	1.11 µM	> 50%		12.2 µM	7.64 µM	3.93 µM	4.07 µM
Fc1cccc(-c2nnn(CCCN3CCN(c4ccnc5cc(Cl)ccc45)CC3)n2)c1	> 28.1	> 50%	0.62	> 400 µM	> 400 µM	28.1	14.2 µM	22.9 µM	> 50%					
O=C(Cn1nnc(-c2cccc(F)c2)n1)N1CCN(c2ccnc3cc(Cl)ccc23)CC1	> 47.3	> 50%	1.04	> 400 µM	> 400 µM	47.3	8.46 µM	8.14 µM	> 50%					
O=C(Cn1nnc(-c2ccc(Br)cc2)n1)N1CCN(c2ccnc3cc(Cl)ccc23)CC1	> 35.6	> 50%	0.64	> 400 µM	> 400 µM	35.6	11.2 µM	17.5 µM	> 50%					
Cc1ccc(-c2nnn(CCCN3CCN(c4ccnc5cc(Cl)ccc45)CC3)n2)cc1	48.8	> 50%	0.79	> 400 µM	310 µM	63	6.35 µM	8 µM	> 50%					
O=C(Cn1nnc(-c2ccc(Cl)cc2)n1)N1CCN(c2ccnc3cc(Cl)ccc23)CC1	> 28.7	> 50%	0.43	> 400 µM	> 400 µM	28.7	14 µM	32.1 µM	> 50%					
